# In ChEMBL document CHEMBL1143703, “Linear TMC-95-based proteasome inhibitors” (J Med Chem, 2007):
# Residues, ends and D or L forms follow the SMILES beside them. *: point of attachment. Cbz = O=C(OCc1ccccc1)*; Boc = CC(C)(C)OC(=O)*; NHBn = c1ccc(CN*)cc1; NHPh = c1ccc(N*)cc1; Bn = c1ccc(C*)cc1
# Tests used:
# [1] = organism: Oryctolagus cuniculus; assay: Inhibition of chymotrypsin-like activity of rabbit reticulocyte 20S proteasome at 100 uM
# [2] = Inhibition of chymotrypsin-like activity of rabbit reticulocyte 20S proteasome; design: species or system Oryctolagus cuniculus
# [3] = organism: Oryctolagus cuniculus; assay: Activation of trypsin-like activity of rabbit reticulocyte 20S proteasome relative to control
# Summary of the method: (§1)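 Trypsin-like site: proteasome exposed to 0.1-100 µM compound, fluorogenic substrate hydrolysis read 1 h at 37 °C in pH 7.5 20 mM Tris, 1 mM DTT, 10% glycerol without SDS; 3% DMSO final. Initial rates relative to untreated control: >100% expressed as activation factor, <100% as inhibition; Ki via Vi/V0 = 1/(1+[I]/Ki(app)) or IC50 = Ki(1+[S]/Km).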
# [4] = Inhibition of post acid activity of rabbit reticulocyte 20S proteasome; design: species or system Oryctolagus cuniculus
# [5] = organism: Oryctolagus cuniculus; assay: Inhibition of trypsin-like activity of rabbit reticulocyte 20S proteasome at 100 uM; summary of the method: as §1
# [6] = Inhibition of trypsin-like activity of rabbit reticulocyte 20S proteasome; design: species or system Oryctolagus cuniculus; summary of the method: as §1
# [7] = organism: Oryctolagus cuniculus; assay: Inhibition of post acid activity of rabbit reticulocyte 20S proteasome at 100 uM
SMILES,inhibition [1],Ki [2],Fold change [3],Ki [4],inhibition [5],Ki [6],inhibition [7]
CC(C)C[C@H](NC(=O)[C@H](Cc1ccc(OCc2ccccc2)cc1)NC(=O)OC(C)(C)C)C(=O)N[C@@H](Cc1c[nH]c2ccccc12)C(=O)Nc1ccc(O)cc1,< 20%,> 100 µM,1.6,96.4 µM,,,
CCOC(=O)[C@H](Cc1c[nH]c2c(Br)cccc12)NC(=O)[C@H](CC(C)C)NC(=O)[C@H](Cc1ccc(OC)c(I)c1)NC(=O)OC(C)(C)C,< 20%,> 100 µM,,> 100 µM,< 20%,> 100 µM,
CC(C)C[C@@H](C=O)NC(=O)[C@H](CC(C)C)NC(=O)[C@H](CC(C)C)NC(=O)OCc1ccccc1 [MG-132] (Cbz-Leu-Leu-Leu-aldehyde),,0.075 µM,,0.67 µM,,4.5 µM,
NCCCC[C@H](NC(=O)[C@@H](N)Cc1ccc(OCc2ccccc2)cc1)C(=O)N[C@@H](Cc1c[nH]c2ccccc12)C(=O)Nc1ccccc1 (H-Tyr(Bn)-Lys-Trp-NHPh),,2.22 µM,,> 100 µM,,1.12 µM,< 20%
COC(=O)[C@H](Cc1c[nH]c2c(Br)cccc12)NC(=O)[C@H](C)NC(=O)[C@H](Cc1ccc(OCc2ccccc2)c(I)c1)NC(=O)OC(C)(C)C,< 20%,> 100 µM,,96.4 µM,< 20%,> 100 µM,
CC(C)(C)OC(=O)N[C@@H](Cc1ccc(OCc2ccccc2)cc1)C(=O)NCC(=O)N[C@@H](Cc1c[nH]c2ccccc12)C(=O)NCc1ccccc1 (Boc-Tyr(Bn)-Gly-Trp-NHBn),< 20%,> 100 µM,1.7,31.5 µM,,,
CC(C)C[C@H](NC(=O)[C@@H](N)Cc1ccc(OCc2ccccc2)cc1)C(=O)N[C@@H](Cc1c[nH]c2ccccc12)C(=O)NCCCCN,,3.69 µM,,22.5 µM,,0.33 µM,
NCCCC[C@H](NC(=O)[C@@H](N)Cc1ccc(OCc2ccccc2)cc1)C(=O)N[C@@H](Cc1c[nH]c2ccccc12)C(=O)NCc1ccccc1 (H-Tyr(Bn)-Lys-Trp-NHBn),,1.07 µM,,> 100 µM,,0.32 µM,< 20%
CC(C)C[C@H](NC(=O)[C@H](Cc1ccc(OCc2ccccc2)cc1)NC(=O)OC(C)(C)C)C(=O)N[C@@H](Cc1c[nH]c2ccccc12)C(=O)Nc1ccccc1 (Boc-Tyr(Bn)-Leu-Trp-NHPh),< 20%,> 100 µM,1.9,> 100 µM,,,< 20%
C[C@H](NC(=O)[C@H](Cc1ccc(OCc2ccccc2)cc1)NC(=O)OC(C)(C)C)C(=O)N[C@@H](Cc1c[nH]c2ccccc12)C(=O)NCc1ccccc1 (Boc-Tyr(Bn)-Ala-Trp-NHBn),< 20%,> 100 µM,1.7,55.4 µM,,,
CC(C)(C)OC(=O)N[C@@H](Cc1ccc(OCc2ccccc2)cc1)C(=O)NCC(=O)N[C@@H](Cc1c[nH]c2ccccc12)C(=O)O (Boc-Tyr(Bn)-Gly-Trp-OH),< 20%,> 100 µM,1.8,> 100 µM,,,< 20%
COC(=O)[C@H](Cc1c[nH]c2c(Br)cccc12)NC(=O)[C@H](CC(C)C)NC(=O)[C@H](Cc1ccc(OCc2ccccc2)c(I)c1)NC(=O)OC(C)(C)C,< 20%,> 100 µM,2,> 100 µM,,,< 20%
NCCCC[C@H](NC(=O)[C@@H](N)Cc1ccc(OCc2ccccc2)cc1)C(=O)N[C@@H](Cc1c[nH]c2ccccc12)C(=O)Nc1ccc(O)cc1,,0.85 µM,,> 100 µM,,0.98 µM,< 20%
COC(=O)[C@@H]1Cc2c[nH]c3c(cccc23)-c2ccc(cc2OC)C[C@H](NC(=O)OC(C)(C)C)C(=O)N[C@@H](CC(C)C)C(=O)N1,< 20%,> 100 µM,1.8,> 100 µM,,,
COC(=O)[C@H](Cc1c[nH]c2ccccc12)NC(=O)[C@H](C)NC(=O)[C@H](Cc1ccc(O)cc1)NC(=O)OC(C)(C)C (Boc-Tyr-Ala-Trp-OMe),,9.2 µM,6,8.7 µM,,,
CC(C)(C)OC(=O)N[C@@H](Cc1ccc(OCc2ccccc2)cc1)C(=O)N[C@@H](CCCN(C(=N)NC(=O)OCc1ccccc1)C(=O)OCc1ccccc1)C(=O)N[C@@H](Cc1c[nH]c2ccccc12)C(=O)Nc1ccc(O)cc1,< 20%,> 100 µM,,> 100 µM,< 20%,> 100 µM,< 20%
CC(C)C[C@H](NC(=O)[C@H](Cc1ccc(OCc2ccccc2)cc1)NC(=O)OC(C)(C)C)C(=O)N[C@@H](Cc1c[nH]c2ccccc12)C(=O)NCCCCNC(=O)OC(C)(C)C,,81.8 µM,2.3,31.5 µM,,,

SMILES,inhibition [1],Ki [2],Fold change [3],Ki [4],inhibition [5],Ki [6],inhibition [7]
CNC(=O)[C@@H](Cc1c[nH]c2c(-c3ccc(C[C@H](NC(=O)OC(C)(C)C)C(=O)N[C@H](CC(C)C)C(=O)OC)cc3OCc3ccccc3)cccc12)NC(=O)OCc1ccccc1,< 20%,> 100 µM,,> 100 µM,,69 µM,< 20%
CNC(=O)[C@@H](Cc1c[nH]c2c(-c3ccc(C[C@H](NC(=O)OC(C)(C)C)C(=O)N[C@H](C)C(=O)OC)cc3OCc3ccccc3)cccc12)NC(=O)OCc1ccccc1,20%,> 100 µM,,> 100 µM,,21.5 µM,
C[C@H](NC(=O)[C@@H](N)Cc1ccc(OCc2ccccc2)cc1)C(=O)N[C@@H](Cc1c[nH]c2ccccc12)C(=O)NCc1ccccc1 (H-Tyr(Bn)-Ala-Trp-NHBn),,0.48 µM,,> 100 µM,,> 100 µM,
CC(C)(C)OC(=O)NCCCC[C@H](NC(=O)[C@H](Cc1ccc(OCc2ccccc2)cc1)NC(=O)OC(C)(C)C)C(=O)N[C@@H](Cc1c[nH]c2ccccc12)C(=O)Nc1ccccc1 (Boc-Tyr(Bn)-Lys(Boc)-Trp-NHPh),< 20%,> 100 µM,1.6,> 100 µM,,,< 20%
COC(=O)[C@@H]1Cc2c[nH]c3c(cccc23)-c2ccc(cc2OC)C[C@H](NC(=O)OC(C)(C)C)C(=O)N[C@@H](C)C(=O)N1,< 20%,> 100 µM,,37.1 µM,< 20%,> 100 µM,< 20%
CC(C)(C)OC(=O)N[C@@H](Cc1ccc(O)cc1)C(=O)N[C@@H](CCCNC(=N)N)C(=O)N[C@@H](Cc1c[nH]c2ccccc12)C(=O)NCc1ccccc1 (Boc-Tyr-Arg-Trp-NHBn),,1.2 µM,,0.6 µM,,3.9 µM,
CC(C)(C)OC(=O)N[C@@H](Cc1ccc(OCc2ccccc2)cc1)C(=O)N[C@@H](CCCN(C(=N)NC(=O)OCc1ccccc1)C(=O)OCc1ccccc1)C(=O)N[C@@H](Cc1c[nH]c2ccccc12)C(=O)NCc1ccccc1,< 20%,> 100 µM,1.9,> 100 µM,,,< 20%
C[C@H](NC(=O)[C@H](Cc1ccc(O)cc1)NC(=O)OC(C)(C)C)C(=O)N[C@@H](Cc1c[nH]c2ccccc12)C(=O)O (Boc-Tyr-Ala-Trp-OH),< 20%,> 100 µM,6.8,> 100 µM,,,< 20%
CC(C)(C)OC(=O)NCCCC[C@H](NC(=O)[C@H](Cc1ccc(OCc2ccccc2)cc1)NC(=O)OC(C)(C)C)C(=O)N[C@@H](Cc1c[nH]c2ccccc12)C(=O)Nc1ccc(O)cc1,,65.7 µM,,> 100 µM,,> 100 µM,< 20%
CC(C)(C)OC(=O)N[C@@H](Cc1ccc(OCc2ccccc2)cc1)C(=O)N[C@@H](CC(N)=O)C(=O)N[C@@H](Cc1c[nH]c2ccccc12)C(=O)Nc1ccc(O)cc1,,> 100 µM,,23.4 µM,< 20%,> 100 µM,
COC(=O)[C@@H]1Cc2c[nH]c3c(cccc23)-c2ccc(cc2OCc2ccccc2)C[C@H](NC(=O)OC(C)(C)C)C(=O)N[C@@H](CC(C)C)C(=O)N1,< 20%,> 100 µM,1.4,> 100 µM,,,< 20%
COC(=O)[C@H](Cc1c[nH]c2c(Br)cccc12)NC(=O)[C@H](CC(N)=O)NC(=O)[C@H](Cc1ccc(OCc2ccccc2)c(I)c1)NC(=O)OC(C)(C)C,,14.1 µM,,55.4 µM,< 20%,> 100 µM,
CNC(=O)[C@H](Cc1c[nH]c2c(Br)cccc12)NC(=O)[C@H](C)NC(=O)[C@H](Cc1ccc(OCc2ccccc2)c(I)c1)NC(=O)OC(C)(C)C,,59.3 µM,,30.2 µM,< 20%,> 100 µM,
CCOC(=O)[C@@H](Cc1c[nH]c2c(-c3ccc(C[C@H](NC(=O)OC(C)(C)C)C(=O)N[C@H](CC(C)C)C(=O)OC)cc3OCc3ccccc3)cccc12)NC(=O)OCc1ccccc1,< 20%,> 100 µM,1.4,> 100 µM,,,20%
C[C@H](NC(=O)[C@H](Cc1ccc(OCc2ccccc2)cc1)NC(=O)OC(C)(C)C)C(=O)N[C@@H](Cc1c[nH]c2ccccc12)C(=O)O (Boc-Tyr(Bn)-Ala-Trp-OH),< 20%,> 100 µM,1.5,> 100 µM,,,< 20%
COC(=O)[C@H](Cc1c[nH]c2ccccc12)NC(=O)[C@H](C)NC(=O)[C@H](Cc1ccc(OCc2ccccc2)cc1)NC(=O)OC(C)(C)C (Boc-Tyr(Bn)-Ala-Trp-OMe),,44.8 µM,9.8,> 100 µM,,,
COC(=O)[C@H](Cc1c[nH]c2c(Br)cccc12)NC(=O)[C@H](C)NC(=O)[C@H](Cc1ccc(OC)c(I)c1)NC(=O)OC(C)(C)C,,59.3 µM,,74 µM,< 20%,> 100 µM,
